Experimental data from ChEMBL document CHEMBL4665630, “Synthesis and biological evaluation of anthraquinone derivatives as allosteric phosphoglycerate mutase 1 inhibitors for cancer treatment” (Eur J Med Chem, 2019).
Active and inactive are the calls of the source. The rule behind the calls is not given here.

What was measured:
[1] = test system: NCI-H1299; test: Inhibition of anaerobic glycolysis in human NCI-H1299 cells assessed as decrease in glycolytic capacity pretreated for 12 hrs in presence of glucose/2-DG and oligomycin by […] assay; assay type: functional, cell-based
Method in brief: (§1)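 H1299 cells, 10,000 per well, exposed to 10 or 20 µM or PBS for 12 h, then Seahorse XF96. Glycolysis stress: glucose 10 mM, oligomycin 1 µM, 2-DG 50 mM (ECAR). Mito stress: oligomycin 1 µM, FCCP 1 µM, rotenone/antimycin A 0.5 µM (OCR). Normalised to cell number; triplicates, mean ± s.d.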

[2] = test system: NCI-H1299; test: Antitumor activity against human NCI-H1299 cells xenografted in ICR mouse assessed as tumor weight at 100 mg/kg,qd ip upto 8 days relative to control; assay type: functional, organism-based; conditions: nude, time day <=8, in the assay text read “nude mouse” for “ICR mouse”
Method in brief: (§2)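 Nude mice (male, 4–6 weeks) given 5×10^6 H1299 cells in PBS subcutaneously at both flanks; at ~200 mm³ randomised to vehicle or 100 mg/kg i.p. once daily; volume (L×W×W)×π/6, body weight tracked; terminal tumour weights, Ki67 IHC on tumours, H&E of kidney and liver; mean ± s.e.m., unpaired t-test.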

[3] = test system: NCI-H1299; test: Induction of ROS production in human H1299 cells using carboxy-H2DCFDA at 10 to 20 uM incubated for 24 hrs by FACS analysis; assay type: functional, cell-based; conditions: dose microM 10-20
Method in brief: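 H1299 cells, 2×10^5 per well, loaded 24 h after seeding with 12.5 µM carboxy-H2DCFDA for 60 min after PBS wash; harvested and analysed by flow cytometry, excitation 490/emission 530 nm.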

[4] = molecular target: Phosphoglycerate mutase 1 (Homo sapiens, UniProt P18669); test: Inhibition of human recombinant PGAM1 by measuring decrease in OD by enzyme based assay
Method in brief: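 C-terminal His6-tagged PGAM1, Ni-NTA purified, 4.6 nM, preincubated with inhibitor in DMSO; coupled enolase/pyruvate kinase M2/LDH system in 100 mM Tris-HCl, 100 mM KCl, 5 mM MgCl2, 1 mM ADP, 0.2 mM NADH, 4 mM 3PG; NADH loss read at 340 nm. Counter-screen without PGAM1 using 4 mM 2PG. Mean ± s.d., n=3.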

[5] = test system: NCI-H1299; test: Inhibition of oxidative phosphorylation in human NCI-H1299 cells assessed as decrease in oxygen consumption rate at 10 to 20 uM pretreated for 80 mins in presence of glucose/2-DG and oligomycin by seahorse XF24 extracellular flux analyzer assay; assay type: functional, cell-based; conditions: dose microM 10-20, time 80.0 min
[6] = AUC (0 to 24 hrs) in ICR mouse at 100 mg/kg, ip measured upto 24 hrs by LC-MS analysis; assay type: ADME, organism-based; set-up: route intraperitoneal, dose 100 mg/kg, time <=24; conditions: in vivo
Method in brief: (§3)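 Male ICR mice, single intraperitoneal 100 mg/kg in 7% DMSO/7% Cremophor EL/86% PBS; heparinised blood at 0.25, 0.5, 1, 2, 4, 6, 10, 24 h; plasma extracted with methanol, quantified by HPLC against a standard curve (water/methanol with 0.1% TFA gradient); n = 3 animals per time point.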

[7] = test system: NCI-H1299; test: Inhibition of oxidative phosphorylation in human NCI-H1299 cells assessed as decrease in basal respiration at 10 to 20 uM pretreated for 12 hrs in presence of glucose/2-DG and oligomycin by […] assay; assay type: functional, cell-based; conditions: dose microM 10-20, time 12.0 hrs; method in brief: as §1
[8] = Toxicity in nude mouse xenografted with human NCI-H1299 cells assessed as kidney and liver histology at 100 mg/kg, ip qd upto 8 days by haematoxylin and eosin staining-based light microscopic analysis; conditions: in vivo, 192 h
[9] = test system: NCI-H1299; test: Antiproliferative activity against human H1299 cells assessed as reduction in cell viability measured after 72 hrs by MTT assay; assay type: functional, cell-based; conditions: NCI-H1299, 72 h
Method in brief: (§4)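 Cells grown in RPMI-1640 (H1299, PC9) or F-12K (A549) with 10% FBS and penicillin/streptomycin; 2000 H1299 or A549 or 1000 PC9 cells per well, attached 24 h, exposed to inhibitor 72 h; MTT 0.5 mg/mL for 4 h, absorbance at 570 nm; mean ± s.d., n=3.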

[10] = Toxicity in nude mouse xenografted with human NCI-H1299 cells assessed as body weight loss at 100 mg/kg, ip qd upto 8 days; conditions: in vivo, 192 h
[11] = test system: NCI-H1299; test: Inhibition of anaerobic glycolysis in human NCI-H1299 cells assessed as decrease in glycolytic reserve pretreated for 12 hrs in presence of glucose/2-DG and oligomycin by […]; assay type: functional, cell-based; method in brief: as §1
[12] = test system: NCI-H1299; test: Inhibition of oxidative phosphorylation in human NCI-H1299 cells assessed as decrease in maximal respiration at 10 to 20 uM pretreated for 12 hrs in presence of glucose/2-DG and oligomycin by […]; assay type: functional, cell-based; conditions: dose microM 10-20, time 12.0 hrs; method in brief: as §1
[13] = test system: NCI-H1299; test: Inhibition of glucose metabolism in human H1299 cells assessed as reduction in ATP level at 10 to 20 uM; assay type: functional, cell-based; conditions: dose microM 10-20
[14] = Tmax in ICR mouse at 100 mg/kg, ip measured upto 24 hrs by LC-MS analysis; assay type: ADME, organism-based; conditions: in vivo; method in brief: as §3
[15] = AUC (0 to infinity) in ICR mouse at 100 mg/kg, ip measured upto 24 hrs by LC-MS analysis; assay type: ADME, organism-based; set-up: route intraperitoneal, dose 100 mg/kg, time <=24; conditions: in vivo; method in brief: as §3
[16] = test system: NCI-H1299; test: Inhibition of anaerobic glycolysis in human NCI-H1299 cells assessed as decrease in glycolysis rate pretreated for 12 hrs in presence of glucose/2-DG and oligomycin by […]; assay type: functional, cell-based; method in brief: as §1
[17] = test system: NCI-H1299; test: Inhibition of anaerobic glycolysis in human NCI-H1299 cells assessed as decrease in extracellular acidification rate at 10 to 20 uM pretreated for 12 hrs in presence of glucose/2-DG and oligomycin by seahorse XF96 extracellular flux analyzer assay; conditions: dose microM 10-20, time 12 h
[18] = test system: NCI-H1299; test: Inhibition of oxidative phosphorylation in human NCI-H1299 cells assessed as decrease in spare capacity at 10 to 20 uM pretreated for 12 hrs in presence of glucose/2-DG and oligomycin by […]; assay type: functional, cell-based; conditions: dose microM 10-20, time 12.0 hrs; method in brief: as §1
[19] = Half life in ICR mouse at 100 mg/kg, ip measured upto 24 hrs by LC-MS analysis; assay type: ADME, organism-based; conditions: in vivo; method in brief: as §3
[20] = […] xenografted with human NCI-H1299 cells assessed as kidney histology at 100 mg/kg, ip qd upto 8 days by haematoxylin and eosin staining-based light microscopic analysis; assay type: organism-based; conditions: in vivo, 192 h, time <=8 day; method in brief: as §2
[21] = Apparent oral clearance in ICR mouse at 100 mg/kg, ip measured upto 24 hrs by LC-MS analysis; assay type: ADME, organism-based; conditions: in vivo; method in brief: as §3
[22] = test system: NCI-H1299; test: Reduction in lactate production in human H1299 cells at 10 to 20 uM incubated for 24 hrs colorimetry based lactate assay; assay type: functional, cell-based; conditions: dose microM 10-20
Method in brief: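 Cells grown overnight at 37 °C; at 50% confluence switched to phenol red-free, serum-free RPMI for 1 h at 37 °C; medium lactate measured colorimetrically with a kit, normalised to microscope cell counts.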

[23] = Apparent oral volume of distribution in ICR mouse at 100 mg/kg, ip measured upto 24 hrs by LC-MS analysis; assay type: ADME, organism-based; conditions: in vivo; method in brief: as §3
[24] = test system: A549; test: Antiproliferative activity against human A549 cells assessed as reduction in cell viability measured after 72 hrs by MTT assay; assay type: functional, cell-based; conditions: A549, 72 h; method in brief: as §4
[25] = molecular target: 5'-AMP-activated protein kinase catalytic subunit alpha-2 (Homo sapiens) (UniProt P54646); test: Activation of AMPK in human H1299 cells assessed as increase in AMPK phosphorylation at 10 to 20 uM by Western blot analysis; assay type: cell-based; conditions: NCI-H1299, filed as activator, dose microM 10-20
[26] = Cmax in ICR mouse at 100 mg/kg, ip measured upto 24 hrs by LC-MS analysis; assay type: ADME, organism-based; set-up: route intraperitoneal, dose 100 mg/kg, time <=24; conditions: in vivo; method in brief: as §3
[27] = test system: NCI-H1299; test: Antitumor activity against human NCI-H1299 cells xenografted in nude mouse assessed as tumor volume at 100 mg/kg,qd ip measured upto 8 days relative to control; conditions: time day <=8
[28] = test system: PC-9; test: Antiproliferative activity against human PC-9 cells assessed as reduction in cell viability measured after 72 hrs by MTT assay; assay type: functional, cell-based; conditions: PC-9, 72 h; method in brief: as §4

Chain of 5'-AMP-activated protein kinase catalytic subunit alpha-2 (Homo sapiens) (P54646 whole entry, looked up): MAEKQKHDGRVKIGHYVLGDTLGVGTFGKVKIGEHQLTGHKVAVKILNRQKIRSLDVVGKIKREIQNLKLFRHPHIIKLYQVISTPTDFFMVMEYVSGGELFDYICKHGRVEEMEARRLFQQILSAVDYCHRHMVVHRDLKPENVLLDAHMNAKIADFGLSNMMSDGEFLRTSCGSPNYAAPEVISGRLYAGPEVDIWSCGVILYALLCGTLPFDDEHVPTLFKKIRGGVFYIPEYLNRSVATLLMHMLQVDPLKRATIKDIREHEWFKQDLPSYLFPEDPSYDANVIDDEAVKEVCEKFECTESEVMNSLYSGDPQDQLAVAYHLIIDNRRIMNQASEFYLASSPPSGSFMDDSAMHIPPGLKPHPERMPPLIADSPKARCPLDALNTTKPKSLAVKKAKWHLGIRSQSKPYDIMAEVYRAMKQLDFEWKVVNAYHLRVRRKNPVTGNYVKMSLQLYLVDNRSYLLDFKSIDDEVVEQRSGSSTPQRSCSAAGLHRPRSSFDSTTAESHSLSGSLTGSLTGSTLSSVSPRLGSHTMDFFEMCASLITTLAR
Chain of Phosphoglycerate mutase 1 (P18669 whole entry): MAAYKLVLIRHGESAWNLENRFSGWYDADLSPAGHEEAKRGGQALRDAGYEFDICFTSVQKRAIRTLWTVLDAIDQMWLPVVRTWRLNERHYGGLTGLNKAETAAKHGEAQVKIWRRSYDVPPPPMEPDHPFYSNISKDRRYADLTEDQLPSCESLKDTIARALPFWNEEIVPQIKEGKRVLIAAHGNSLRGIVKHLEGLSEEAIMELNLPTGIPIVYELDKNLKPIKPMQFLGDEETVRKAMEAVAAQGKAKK

Compound: O=C1c2ccccc2C(=O)c2c1cc(NS(=O)(=O)c1ccc(-c3ccccc3)cc1)c(O)c2O
- inhibition [1]: Dose-dependent effect
- Activity [2]: Active
- Activity [3]: Active
- IC50 [4]: 0.25 µM
- inhibition [5]: Active
- AUC(0-t) [6]: 239 µg·h/mL
- inhibition [7]: Active
- Activity [8]: Non-Toxic
- IC50 [9]: 6.4 µM
- Activity [10]: Non-Toxic
- inhibition [11]: Dose-dependent effect
- inhibition [12]: Active
- inhibition [13]: Active
- Tmax [14]: 0.25 h
- AUC(0-inf) [15]: 245 µg·h/mL
- inhibition [16]: Dose-dependent effect
- inhibition [17]: Dose-dependent effect
- inhibition [18]: Active
- half-life [19]: 4.28 h
- Activity [20]: Non-Toxic
- CL/F [21]: 0.193 mL/min
- Activity [22]: Active
- Vd/F [23]: 71.64 mL
- IC50 [24]: 10.3 µM
- Activity [25]: Active
- Cmax [26]: 131 µg/mL
- Activity [27]: Active
- IC50 [28]: 4.8 µM
